These results are taken from ChEMBL document CHEMBL3124880, “4-(3-Chloro-5-(trifluoromethyl)pyridin-2-yl)-N-(4-methoxypyridin-2-yl)piperazine-1-carbothioamide (ML267), a potent inhibitor of bacterial phosphopantetheinyl transferase that attenuates secondary metabolism and thwarts bacterial growth” (J Med Chem, 2014).

Activity calls are given as the source filed them. The calls are words filed in the database; no cut-off is given here.

Test [1] concerns Bacillus subtilis. Nature of the test: Antibacterial activity against Bacillus subtilis HM489 assessed as cellular ATP content after 5 hrs by BacTiter-Glo assay. The class given is functional, organism-based. The settings on record: HM489, 5 h.
The test system of the next test is HepG2. Kind of test: Cytotoxicity against human HepG2 cells assessed as cellular ATP content after 48 hrs by CellTiter-Glo assay. The format is cell-based. The settings on record: HepG2, 48 h. In a few lines:
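HepG2 cells exposed to compound; viability read as cellular ATP by luciferase-coupled CellTiter-Glo.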

Test [2] can be described thus: Inhibition of Bacillus subtilis Sfp-PPTase using rhodamine-CoA/BHQ-2-YbbR as substrate preincubated for 15 mins followed by substrate addition by HTS assay.
For test [3], the system named is Bacillus subtilis. Kind of test: Reversible inhibition of Bacillus subtilis Sfp-PPTase using rhodamine-CoA/FITC-YbbR as substrate assessed as residual enzyme activity at IC90 preincubated for 30 mins followed by 100 fold dilution and addition of substrate by fluorescence assay.
Test [4] in a line: Non-competitive inhibition of Bacillus subtilis Sfp-PPTase using CoA/ActACP as substrate preincubated for 10 mins followed by substrate addition measured after 30 mins by HPLC analysis.
Test [5] concerns Bacillus subtilis. Kind of test: Inhibition of Bacillus subtilis Sfp-PPTase using CoA/apo-ACP as substrate preincubated for 10 mins followed by substrate addition measured after 30 mins by PAGE analysis. The method in brief: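 Compound in DMSO added to Sfp at 26.6 nM (in a 1.33× enzyme solution) in HEPES-Na pH 7.6 with MgCl2, NP-40 and BSA, and held 10 min. Reaction started with rhodamine-CoA and apo-actinorhodin-ACP, each 50 μM in a 4× substrate solution. After 30 min at room temperature, quenched with urea/EDTA and resolved by native 20% PAGE.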

The subject of test [6] is Bacillus subtilis. Nature of the test: Inhibition of Bacillus subtilis Sfp-PPTase. The method in brief:
(§1)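 qHTS fluorescence assay in 50 mM HEPES-Na pH 7.6, 10 mM MgCl2, 0.01% NP-40, 0.01% BSA. Final enzyme 15 nM Sfp or 100 nM AcpS. Enzyme preincubated with compound 15 min at room temperature, then rhodamine-CoA 5 μM and BHQ-2-YbbR 12.5 μM (final) added. Fluorescence (525 ex/598 em) read at start and after 30 min (Sfp) or 60 min (AcpS); the difference gives the rate. Eight concentrations from 3.6 nM to 114 μM, run in triplicate.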

The nature of test [7]: Inhibition of Bacillus subtilis AcpS-PPTase using rhodamine-CoA/BHQ-2-YbbR as substrate preincubated for 15 mins followed by substrate addition by HTS assay. The method in brief: (§2)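 AcpS-PPTase at 100 nM final in 50 mM HEPES-Na pH 7.6, 10 mM MgCl2, 0.01% Nonidet P-40, 0.01% BSA; compound preincubated 15 min at room temperature, then rhodamine-CoA (5 μM final) and BHQ-2-YbbR (12.5 μM final) added. Fluorescence read (525 ex/598 em) at start and after 60 min; difference gives rate.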

Test [8] relates to Bacillus subtilis. Kind of test: Inhibition of Bacillus subtilis AcpS-PPTase. In a few lines: as §1
Test [9] in a line: Inhibition of AcpS-PPTase (unknown origin). The method in brief: as §2

For the compound `Cc1ccnc(NC(=S)N2CCN(c3cccc(C(F)(F)F)c3)CC2)c1`, the IC50 with Bacillus subtilis [1] was 9.8 µM; in the test with HepG2, 14 µM; in test [2], 0.78 µM; in [4], 0.3 µM; in [7], 4.6 µM. Further, the inhibition result in the test on Bacillus subtilis [3], with Bacillus subtilis [6] and in the test on Bacillus subtilis [8] was “Active” each time. Further, the inhibition result with Bacillus subtilis [5] was “Dose-dependent effect”.

On to `CSC(Cc1ccc(Cl)cc1)C(=O)Nc1ccc(Cl)cc1C(=O)O` (stereo not given), for which the IC50 in [9] was determined as 1.4 µM.

The IC50 is the point on the concentration scale where inhibition reaches its midpoint.
